pIC50: −log10 of the molar value. Each block holds one compound with its values, some of them ahead of it. Active and inactive are the calls of the source. The rule behind the calls is not given here.
What was measured:
RAW264.7 [1] = test: Inhibition of LPS-induced NO production in mouse RAW264.7 cells at 20 uM after 20 hrs by Griess method; format: functional; conditions: RAW264.7, 20 h
Outline: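 Same nitrite read-out in RAW 264.7 cells: 1% FBS medium, LPS 1 μg/mL with compound at 20 μM for 20 h. Griess reagent, 570 nm, nitrite standard curve. Percent inhibition relative to LPS-only control, n = 3.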

RAW264.7 [2] = test: Inhibition of LPS-induced NO production in mouse RAW264.7 cells after 20 hrs by Griess method; format: functional, cell-based; conditions: RAW264.7, 20 h
Outline: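 RAW 264.7 cells in 10% FBS-DMEM plated at 1 × 10⁵ cells/mL for 24 h, then switched to 1% FBS medium. Incubated 20 h with LPS (1 μg/mL) ± compounds. Nitrite in supernatant measured with Griess reagent, 10 min at room temperature, absorbance 570 nm, sodium nitrite standard curve. IC50 taken from dose–response curve; mean ± SD of three experiments.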

RAW264.7 [3] = test: Inhibition of LPS-induced iNOS protein expression in mouse RAW264.7 cells at 20 uM after 20 hrs by Western blot analysis; format: functional, cell-based
Outline: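 RAW 264.7 cells at 8 × 10⁵ per 60 mm dish treated 20 h with LPS (1 μg/mL) and compound (5, 20 μM). Cells washed and lysed; 20 μg lysate protein run on 8% SDS-PAGE, transferred to PVDF. Probed with anti-iNOS and anti-β-actin (internal control); ECL detection. Representative of three independent experiments.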

[4] = molecular target: Transcription factor p65 (Mus musculus) (UniProt Q04207); test: Inhibition of NF-kB p65 nuclear translocation in LPS-stimulated mouse RAW264.7 cells at 5 uM treated 30 mins before LPS challenge measured after 15 mins by Western blot analysis
Transcription factor p65 (Mus musculus), sequence (Q04207 whole entry): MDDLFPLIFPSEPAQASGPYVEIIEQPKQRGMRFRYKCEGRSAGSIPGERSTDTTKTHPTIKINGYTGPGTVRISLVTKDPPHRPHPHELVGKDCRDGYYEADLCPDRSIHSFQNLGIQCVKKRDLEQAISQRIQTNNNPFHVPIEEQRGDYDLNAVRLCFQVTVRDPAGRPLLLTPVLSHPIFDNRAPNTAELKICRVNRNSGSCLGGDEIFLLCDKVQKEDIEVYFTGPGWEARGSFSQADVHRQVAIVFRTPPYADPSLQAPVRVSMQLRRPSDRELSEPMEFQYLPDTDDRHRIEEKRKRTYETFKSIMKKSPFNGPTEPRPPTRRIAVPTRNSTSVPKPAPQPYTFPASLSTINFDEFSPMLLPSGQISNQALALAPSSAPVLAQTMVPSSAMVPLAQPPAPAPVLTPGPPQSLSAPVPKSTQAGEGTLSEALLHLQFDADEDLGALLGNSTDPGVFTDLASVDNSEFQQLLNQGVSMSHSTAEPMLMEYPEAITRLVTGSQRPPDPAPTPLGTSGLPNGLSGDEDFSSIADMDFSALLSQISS

[5] = molecular target: Transcription factor p65 (Mus musculus) (UniProt Q04207); test: Inhibition of NF-kB p65 nuclear translocation in LPS-stimulated mouse RAW264.7 cells at 20 uM treated 30 mins before LPS challenge measured after 15 mins by Western blot analysis
RAW264.7 [6] = test: Inhibition of LPS-induced iNOS mRNA expression in mouse RAW264.7 cells at 5 uM after 6 hrs by RT-PCR analysis; format: functional, cell-based
Outline: (§1)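 RAW 264.7 cells at 8 × 10⁵ per 60 mm dish stimulated 6 h with LPS (1 μg/mL) plus compound at 5 or 20 μM. Total RNA extracted; iNOS mRNA measured by RT-PCR with β-actin as internal control. PCR run 25 cycles (94 °C 30 s, 55 °C 30 s, 72 °C 30 s); products run on 2% agarose gel. Representative of three independent experiments.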

RAW264.7 [7] = test: Inhibition of LPS-induced iNOS mRNA expression in mouse RAW264.7 cells at 20 uM after 6 hrs by RT-PCR analysis; format: functional, cell-based; outline: as §1
RAW264.7 [8] = test: Inhibition of LPS-induced NO production in mouse RAW264.7 cells at 100 uM after 20 hrs by Griess method; format: functional; conditions: RAW264.7, 20 h

Compound: S=C(Nc1ccc(OCCn2c3ccccc3c3ccccc32)cc1)OCc1ccccc1
inhibition at 20 µM (RAW264.7 [1]): 18%

pIC50 (RAW264.7 [2]): 5.19
inhibition [4]: Active
inhibition [5]: Active
Compound: CCOC(=O)CNC(=S)Oc1ccc(OCCn2c3ccccc3c3ccccc32)cc1
inhibition (RAW264.7 [3]): Active
inhibition (RAW264.7 [6]): Active
inhibition (RAW264.7 [7]): Active
inhibition at 20 µM (RAW264.7 [1]): 73%

Compound: CCSC(=O)Nc1ccc(OCCn2c3ccccc3c3ccccc32)cc1
inhibition at 20 µM (RAW264.7 [1]): 26%

Compound: CCNC(=O)Oc1ccc(OCCn2c3ccccc3c3ccccc32)cc1
inhibition at 20 µM (RAW264.7 [1]): 10%

Compound: N=C(N)NN [PIMAGEDINE]
inhibition at 100 µM (RAW264.7 [8]): 74%

Compound: CCNC(=S)Oc1ccc(OCCn2c3ccccc3c3ccccc32)cc1
inhibition at 20 µM (RAW264.7 [1]): 10%

Compound: CSC(=O)Nc1ccc(OCCn2c3ccccc3c3ccccc32)cc1
inhibition at 20 µM (RAW264.7 [1]): 44%

pIC50 (RAW264.7 [2]): 4.92
inhibition [4]: Active
inhibition [5]: Active
Compound: COC(=S)Nc1ccc(OCCn2c3ccccc3c3ccccc32)cc1
inhibition (RAW264.7 [3]): Active
inhibition (RAW264.7 [7]): Active
inhibition at 20 µM (RAW264.7 [1]): 60%

Compound: CCOC(=O)CNC(=O)Oc1ccc(OCCn2c3ccccc3c3ccccc32)cc1
inhibition at 20 µM (RAW264.7 [1]): 35%

Compound: COC(=O)CNC(=O)Oc1ccc(OCCn2c3ccccc3c3ccccc32)cc1
inhibition at 20 µM (RAW264.7 [1]): 33%

Compound: CC(C)OC(=S)Nc1ccc(OCCn2c3ccccc3c3ccccc32)cc1
inhibition at 20 µM (RAW264.7 [1]): 20%

Compound: O=C(Nc1ccc(OCCn2c3ccccc3c3ccccc32)cc1)Oc1ccc([N+](=O)[O-])cc1
inhibition at 20 µM (RAW264.7 [1]): 22%

From ChEMBL document CHEMBL2016492, “Design and synthesis of carbamate and thiocarbamate derivatives and their inhibitory activities of NO production in LPS activated macrophages” (Bioorg Med Chem Lett, 2012)
